In ChEMBL document CHEMBL1255381, “Golgicide A reveals essential roles for GBF1 in Golgi assembly and function” (Nat Chem Biol, 2009):
Calls of active or inactive are those of the source. The calls are words filed in the database; no cut-off is given here.

How the values were obtained:
Format in all cases: cell-based
Conditions in all cases: Chlorocebus sabaeus
[1] = test system: Vero; test: Inhibition of GBF1 in african green monkey Vero cells assessed as inhibition of StxB-SS retrogade transport from endosomes to TGN at 10 uM by immunofluorescence method
[2] = test system: Vero; test: Inhibition of Arf1 in african green monkey Vero cells overexpressing BIG1 assessed as punctate and diffuse distribution of medial-Golgi marker giantin from golgi at 10 ug/ml after 1 hr by immunofluorescence method
[3] = test system: Vero; test: Inhibition of GBF1 in african green monkey Vero cells assessed as punctate and diffuse distribution of medial-Golgi marker giantin […] at 10 uM after 1 hr by immunofluorescence method
[4] = test system: Vero; test: Inhibition of Arf1 in african green monkey Vero cells assessed as punctate and diffuse distribution of cis-Golgi marker GM130 at 10 ug/ml after 1 hr by immunofluorescence method
[5] = test system: Vero; test: Inhibition of Arf1 in african green monkey Vero cells assessed as decrease in Arf1-GTP levels at 10 ug/ml after 1 hr
Summary of the method: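 Vero cells transduced with adenoviral Arf1-V5, alone or with GBF1-ML-HA; next day reseeded, then 45 min at 37°C with medium, BFA 10 µg/ml or compound 10 μM. Lysates pulled down with GGA3 VHS-GAT-GST on glutathione agarose, 30 min 4°C; Arf1-GTP by anti-V5 Western, band densitometry, duplicate experiments averaged.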

[6] = test system: Vero; test: Inhibition of Arf1 in african green monkey Vero cells assessed as punctate and diffuse distribution of medial-Golgi marker giantin at 10 ug/ml after 1 hr by immunofluorescence method
[7] = test system: Vero; test: Inhibition of Arf1 in african green monkey Vero cells assessed as rapid COPI redistribution from golgi at 10 ug/ml after 5 mins by immunofluorescence method
[8] = test system: Vero; test: Inhibition of Arf1 in african green monkey Vero cells assessed as rapid GGA3 dispersal from trans golgi network at 10 ug/ml after 5 mins by immunofluorescence method
[9] = test system: Vero; test: Inhibition of Arf1 in african green monkey Vero cells assessed as inhibition of StxB-SS retrogade transport from endosomes to TGN at 10 ug/ml by immunofluorescence method
[10] = test system: Vero; test: Inhibition of Arf1 in african green monkey Vero cells expressing GBF1 QNV deleted mutant assessed as effect on change in golgi morphology at 10 ug/ml after 1 hr by immunofluorescence method
[11] = test system: Vero; test: Inhibition of Arf1 in african green monkey Vero cells assessed as rapid AP-1 dispersal from golgi membranes at 10 ug/ml after 5 mins by immunofluorescence method
[12] = test system: Vero; test: Inhibition of Arf1 in african green monkey Vero cells assessed as tubule formation from trans golgi network and endosomes before its dispersal at 10 ug/ml after 1 hr by immunofluorescence method
[13] = test system: Vero; test: Inhibition of GBF1 in african green monkey Vero cells assessed as tubule formation from trans golgi network and endosomes before its dispersal in african green monkey Vero cells at 10 uM after 1 hr by immunofluorescence method
[14] = test system: Vero; test: Inhibition of GBF1 QNV to AAA mutant in african green monkey Vero cells assessed as effect on change in golgi morphology at 10 uM after 1 hr by immunofluorescence method
[15] = test system: Vero; test: Induction of GBF1 in african green monkey Vero cells assessed as punctate and diffuse distribution of cis-Golgi marker GM130 from TGN at 10 uM after 1 hr by immunofluorescence method
[16] = test system: Vero; test: Inhibition of GBF1 QNV deleted mutant in african green monkey Vero cells assessed as effect on change in golgi morphology at 10 uM after 1 hr by immunofluorescence method
[17] = test system: Vero; test: Inhibition of Arf1 in african green monkey Vero cells expressing GBF1 QNV to AAA mutant assessed as effect on change in golgi morphology at 10 ug/ml after 1 hr by immunofluorescence method
[18] = test system: Vero; test: Inhibition of Arf1 in african green monkey Vero cells assessed as giantin positive punctate structures in contact with Sec31-positive ER exit site at 10 ug/ml after 1 hr by immunofluorescence method
Summary of the method: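 Vero cells given BFA 10 μg/ml or compound 10 μM for 60 min, fixed, co-stained for giantin and ER exit site marker Sec31; giantin puncta relative to ERES scored by immunofluorescence.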

[19] = test system: Vero; test: Inhibition of Arf1 in african green monkey Vero cells expressing GBF1-M832L mutant assessed as inhibition of StxB-SS retrogade transport from endosomes to TGN in african green monkey Vero cells at 10 ug/ml by immunofluorescence method
[20] = test system: Vero; test: Restoration of Arf1-GTP levels in african green monkey Vero cells expressing GBF1-M832L mutant at 10 ug/ml after 1 hr

`C[C@H]1CCC/C=C/[C@@H]2C[C@H](O)C[C@H]2[C@H](O)/C=C/C(=O)O1` was tested, and the inhibition [1] was “Active”, the inhibition [2] was “inactive” and the inhibition [3] was “Active”. The inhibition [4] was “Active”, the inhibition [5] was “Active” and the inhibition [6] was “Active”. The inhibition [7] was “Active”, the inhibition [8] was “Active” and the inhibition [9] was “Active”. The inhibition [10] was “inactive”, the inhibition [11] was “Active” and the inhibition [12] was “Active”. For the same compound, the inhibition [13] was “inactive”, the inhibition [14] was “Active” and the Activity [15] was “Active”. For the same compound, the inhibition [16] was “Active”, the inhibition [17] was “inactive” and the inhibition [18] was “Active”. The inhibition [19] was “inactive” and the Activity [20] was “inactive”.
